Measured values reported in ChEMBL document CHEMBL1671620, “Mutations in the fks1 gene in Candida albicans, C. tropicalis, and C. krusei correlate with elevated caspofungin MICs uncovered in AM3 medium using the method of the European Committee on Antibiotic Susceptibility Testing” (2008).
Values after ≈ are worked out from the molar mass of the structure shown.

How the values were obtained:
Candida albicans [1] = assay: Antifungal activity against Candida albicans isolate 15 expressing wild type 1,3-beta-glucan synthase grown on AM3 media after 48 hrs by EUCAST microdilution method; assay type: functional; conditions: isolate 15, 24 h, in the assay text read “24 hrs” for “48 hrs”
Method in brief: (§1)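 EUCAST (AFST-EUCAST) broth microdilution with caspofungin at 0.015 to 8 μg/ml final, in AM3 with glucose added to 2% final. Final inoculum was 10⁵ yeast cells/ml, with microplates prepared in batches and stored at −20°C. Plates were incubated at 35°C in humid ambient air and read spectrophotometrically after shaking at 24 h and 48 h. MIC was ≥50% growth reduction versus drug-free well; 90% end point also read at both times.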

Candida albicans [2] = assay: Antifungal activity against Candida albicans isolate 21 harboring 1,3-beta-glucan synthase HS1 point mutant grown on RPMI media after 24 hrs by EUCAST microdilution method; conditions: isolate 21, 24 h
Candida albicans [3] = assay: Antifungal activity against Candida albicans isolate 22 harboring 1,3-beta-glucan synthase HS1 point mutant grown on RPMI media after 24 hrs by EUCAST microdilution method; conditions: isolate 22, 24 h
Candida tropicalis [4] = assay: Antifungal activity against Candida tropicalis ATCC 750 expressing wild type 1,3-beta-glucan synthase grown on AM3 media after 48 hrs by EUCAST microdilution method; assay type: functional; conditions: ATCC 750, 24 h, in the assay text read “24 hrs” for “48 hrs”; method in brief: as §1
Candida albicans [5] = assay: Antifungal activity against Candida albicans isolate 3 expressing wild type 1,3-beta-glucan synthase grown on RPMI media after 24 hrs by EUCAST microdilution method; conditions: isolate 3, 24 h
Candida tropicalis [6] = assay: Antifungal activity against Candida tropicalis isolate 2 harboring 1,3-beta-glucan synthase HS1 point mutant grown on RPMI media after 24 hrs by EUCAST microdilution method; conditions: isolate 2, 24 h
Candida albicans [7] = assay: Antifungal activity against Candida albicans isolate 21 harboring 1,3-beta-glucan synthase HS1 point mutant grown on AM3 media after 24 hrs by EUCAST microdilution method; conditions: isolate 21, 24 h
Candida albicans [8] = assay: Antifungal activity against Candida albicans isolate 24 harboring 1,3-beta-glucan synthase HS1 point mutant grown on AM3 media after 24 hrs by EUCAST microdilution method; conditions: isolate 24, 24 h
Candida tropicalis [9] = assay: Antifungal activity against Candida tropicalis isolate 1 expressing wild type 1,3-beta-glucan synthase grown on RPMI media after 24 hrs by EUCAST microdilution method; conditions: isolate 1, 24 h
Candida albicans [10] = assay: Antifungal activity against Candida albicans isolate 23 harboring 1,3-beta-glucan synthase HS2 point mutant grown on RPMI media after 24 hrs by EUCAST microdilution method; conditions: isolate 23, 24 h
Candida albicans [11] = assay: Antifungal activity against Candida albicans isolate 1 expressing wild type 1,3-beta-glucan synthase grown on RPMI media after 24 hrs by EUCAST microdilution method; conditions: isolate 1, 24 h
Candida albicans [12] = assay: Antifungal activity against Candida albicans isolate 5 expressing wild type 1,3-beta-glucan synthase grown on AM3 media after 48 hrs by EUCAST microdilution method; assay type: functional; conditions: isolate 5, 24 h, in the assay text read “after 24 hrs” for “after 48 hrs”; method in brief: as §1
Candida albicans [13] = assay: Antifungal activity against Candida albicans isolate 13 expressing wild type 1,3-beta-glucan synthase grown on RPMI media after 24 hrs by EUCAST microdilution method; conditions: isolate 13, 24 h
Candida albicans [14] = assay: Antifungal activity against Candida albicans isolate 6 expressing wild type 1,3-beta-glucan synthase grown on AM3 media after 48 hrs by EUCAST microdilution method; assay type: functional; conditions: isolate 6, 24 h, in the assay text read “after 24 hrs” for “after 48 hrs”; method in brief: as §1
Candida tropicalis [15] = assay: Antifungal activity against Candida tropicalis isolate 1 expressing wild type 1,3-beta-glucan synthase grown on AM3 media after 48 hrs by EUCAST microdilution method; assay type: functional; conditions: isolate 1, 24 h, in the assay text read “24 hrs” for “48 hrs”; method in brief: as §1
Candida albicans [16] = assay: Antifungal activity against Candida albicans isolate 2 expressing wild type 1,3-beta-glucan synthase grown on RPMI media after 24 hrs by EUCAST microdilution method; conditions: isolate 2, 24 h
Candida albicans [17] = assay: Antifungal activity against Candida albicans isolate 7 expressing wild type 1,3-beta-glucan synthase grown on AM3 media after 48 hrs by EUCAST microdilution method; assay type: functional; conditions: isolate 7, 24 h, in the assay text read “after 24 hrs” for “after 48 hrs”; method in brief: as §1
Candida albicans [18] = assay: Antifungal activity against Candida albicans isolate 4 expressing wild type 1,3-beta-glucan synthase grown on RPMI media after 24 hrs by EUCAST microdilution method; conditions: isolate 4, 24 h
Candida albicans [19] = assay: Antifungal activity against Candida albicans isolate 14 expressing wild type 1,3-beta-glucan synthase grown on AM3 media after 48 hrs by EUCAST microdilution method; assay type: functional; conditions: isolate 14, 24 h, in the assay text read “after 24 hrs” for “after 48 hrs”; method in brief: as §1
Candida albicans [20] = assay: Antifungal activity against Candida albicans isolate 23 harboring 1,3-beta-glucan synthase HS2 point mutant grown on AM3 media after 24 hrs by EUCAST microdilution method; conditions: isolate 23, 24 h
Candida albicans [21] = assay: Antifungal activity against Candida albicans isolate 3 expressing wild type 1,3-beta-glucan synthase grown on AM3 media after 48 hrs by EUCAST microdilution method; assay type: functional; conditions: isolate 3, 24 h, in the assay text read “after 24 hrs” for “after 48 hrs”; method in brief: as §1
Candida albicans [22] = assay: Antifungal activity against Candida albicans isolate 15 expressing wild type 1,3-beta-glucan synthase grown on RPMI media after 24 hrs by EUCAST microdilution method; conditions: isolate 15, 24 h
Candida albicans [23] = assay: Antifungal activity against Candida albicans isolate 14 expressing wild type 1,3-beta-glucan synthase grown on RPMI media after 24 hrs by EUCAST microdilution method; conditions: isolate 14, 24 h
Candida albicans [24] = assay: Antifungal activity against Candida albicans isolate 8 expressing wild type 1,3-beta-glucan synthase grown on AM3 media after 48 hrs by EUCAST microdilution method; assay type: functional; conditions: isolate 8, 24 h, in the assay text read “after 24 hrs” for “after 48 hrs”; method in brief: as §1
Candida albicans [25] = assay: Antifungal activity against Candida albicans isolate 19 harboring 1,3-beta-glucan synthase HS1 point mutant grown on RPMI media after 24 hrs by EUCAST microdilution method; conditions: isolate 19, 24 h
Candida albicans [26] = assay: Antifungal activity against Candida albicans isolate 20 harboring 1,3-beta-glucan synthase HS1 point mutant grown on RPMI media after 24 hrs by EUCAST microdilution method; conditions: isolate 20, 24 h
Candida albicans [27] = assay: Antifungal activity against Candida albicans isolate 25 expressing wild type 1,3-beta-glucan synthase grown on RPMI media after 24 hrs by EUCAST microdilution method; conditions: isolate 25, 24 h

## CC[C@H](C)C[C@H](C)CCCCCCCCC(=O)N[C@H]1C[C@@H](O)[C@@H](NCCN)NC(=O)[C@@H]2[C@@H](O)CCN2C(=O)[C@H]([C@H](O)CCN)NC(=O)[C@H]([C@H](O)[C@@H](O)c2ccc(O)cc2)NC(=O)[C@@H]2C[C@@H](O)CN2C(=O)[C@H]([C@@H](C)O)NC1=O [CASPOFUNGIN]
Candida albicans [1]
  MIC: 0.03 µg/mL (≈ 0.0274 µM)
Candida albicans [2]
  MIC: 2 µg/mL (≈ 1.83 µM)
Candida albicans [3]
  MIC: 2 µg/mL (≈ 1.83 µM)
Candida tropicalis [4]
  MIC: 0.06 µg/mL (≈ 0.0549 µM)
Candida albicans [5]
  MIC: 0.25 µg/mL (≈ 0.229 µM)
Candida tropicalis [6]
  MIC: 2 µg/mL (≈ 1.83 µM)
Candida albicans [7]
  MIC: 1 µg/mL (≈ 0.915 µM)
Candida albicans [8]
  MIC: 16 µg/mL (≈ 14.6 µM)
Candida tropicalis [9]
  MIC: 2 µg/mL (≈ 1.83 µM)
Candida albicans [10]
  MIC: 2 µg/mL (≈ 1.83 µM)
Candida albicans [11]
  MIC: 0.25 µg/mL (≈ 0.229 µM)
Candida albicans [12]
  MIC: 0.03 µg/mL (≈ 0.0274 µM)
Candida albicans [13]
  MIC: 0.5 µg/mL (≈ 0.457 µM)
Candida albicans [14]
  MIC: 0.03 µg/mL (≈ 0.0274 µM)
Candida tropicalis [15]
  MIC: 0.06 µg/mL (≈ 0.0549 µM)
Candida albicans [16]
  MIC: 0.25 µg/mL (≈ 0.229 µM)
Candida albicans [17]
  MIC: 0.06 µg/mL (≈ 0.0549 µM)
Candida albicans [18]
  MIC: 0.5 µg/mL (≈ 0.457 µM)
Candida albicans [19]
  MIC: 0.03 µg/mL (≈ 0.0274 µM)
Candida albicans [20]
  MIC: 0.5 µg/mL (≈ 0.457 µM)
Candida albicans [21]
  MIC: 0.06 µg/mL (≈ 0.0549 µM)
Candida albicans [22]
  MIC: 0.25 µg/mL (≈ 0.229 µM)
Candida albicans [23]
  MIC: 1 µg/mL (≈ 0.915 µM)
Candida albicans [24]
  MIC: 0.03 µg/mL (≈ 0.0274 µM)
Candida albicans [25]
  MIC: 1 µg/mL (≈ 0.915 µM)
Candida albicans [26]
  MIC: 2 µg/mL (≈ 1.83 µM)
Candida albicans [27]
  MIC: 0.25 µg/mL (≈ 0.229 µM)
